Our source for the inhibition and IC50 values is ChEMBL document CHEMBL1127802, “Selective inhibitors of monoamine oxidase. 2. Arylamide SAR” (J Med Chem, 1994).

Data set [1] addresses T1, MAO B (monoamine oxidase B) (Rattus norvegicus, UniProt P19643).
T1 sequence (P19643 whole entry): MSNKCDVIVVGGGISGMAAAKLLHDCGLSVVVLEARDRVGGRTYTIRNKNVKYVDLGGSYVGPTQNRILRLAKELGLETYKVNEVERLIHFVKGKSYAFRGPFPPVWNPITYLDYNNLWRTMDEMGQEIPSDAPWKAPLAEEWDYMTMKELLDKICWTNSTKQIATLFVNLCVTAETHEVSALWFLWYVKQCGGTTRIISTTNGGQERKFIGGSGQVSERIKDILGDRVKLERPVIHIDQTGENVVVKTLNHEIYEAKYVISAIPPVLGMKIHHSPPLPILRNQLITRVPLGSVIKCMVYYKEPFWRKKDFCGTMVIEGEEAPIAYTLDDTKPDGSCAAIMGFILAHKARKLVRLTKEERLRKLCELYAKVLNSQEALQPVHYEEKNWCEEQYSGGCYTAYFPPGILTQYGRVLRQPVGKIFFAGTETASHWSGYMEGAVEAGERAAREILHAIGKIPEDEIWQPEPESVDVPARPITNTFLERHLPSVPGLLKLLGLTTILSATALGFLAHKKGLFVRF
Briefly: Inhibitory activity against monoamine oxidase B (MAO B) from rat brain using a radiometric procedure with [14C]- phenethylamine atb 10 uM. The conditions noted are these: rat brain monoamine oxidase B preparation, probe [14C]-phenethylamine. The gist of the method:
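Rat brain mitochondrial MAO extract preincubated ± inhibitor 15 min at 37 °C in 50 mM potassium phosphate pH 7.4. […] Blanks contained 2 mM pargyline. Stopped with HCl, products extracted into ethyl acetate/toluene, scintillation counted. Triplicates. IC50 from mean % inhibition vs log concentration plot.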

The target of data set [2] is T2, Amine oxidase [flavin-containing] A (Rattus norvegicus, UniProt P21396).
T2 sequence (P21396 whole entry): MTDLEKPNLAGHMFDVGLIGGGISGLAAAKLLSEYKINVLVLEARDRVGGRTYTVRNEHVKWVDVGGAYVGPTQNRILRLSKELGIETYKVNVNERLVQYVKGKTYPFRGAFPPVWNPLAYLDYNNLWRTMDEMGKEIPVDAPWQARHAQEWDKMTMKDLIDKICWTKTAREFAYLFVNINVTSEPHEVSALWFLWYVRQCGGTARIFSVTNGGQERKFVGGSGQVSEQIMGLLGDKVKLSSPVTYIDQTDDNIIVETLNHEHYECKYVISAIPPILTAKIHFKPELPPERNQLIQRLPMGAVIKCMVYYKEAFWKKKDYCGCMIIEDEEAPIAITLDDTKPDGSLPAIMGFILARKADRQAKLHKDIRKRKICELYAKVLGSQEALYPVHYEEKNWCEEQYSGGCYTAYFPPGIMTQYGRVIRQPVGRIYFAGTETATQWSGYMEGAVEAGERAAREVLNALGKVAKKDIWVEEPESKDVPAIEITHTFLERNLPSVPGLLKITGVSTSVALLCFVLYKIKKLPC
Description: Inhibitory activity against monoamine oxidase A (MAO A) from rat brain using a radiometric procedure with [3H]- serotonin. The procedure, abridged: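 Rat brain mitochondrial MAO extract was preincubated with or without inhibitor for 15 min at 37 °C in 50 mM potassium phosphate, pH 7.4. […] Blanks contained 2 mM pargyline. Reactions were stopped with HCl, products extracted into ethyl acetate/toluene and counted by scintillation. Triplicates were averaged as % inhibition, and IC50 was taken from % inhibition vs log concentration.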

`CC(=O)Nc1ccc2c(c1)[nH]c1ccccc12` gave an inhibition at 10 uM in data set [1] of 38%. Besides, in data set [2], 43 nM corresponded to half-maximal inhibition (IC50).

For orientation: inhibition means the relative decrease from the control value, in per cent. Read a high inhibition as a strong effect. The IC50 is the point on the concentration scale where inhibition reaches its midpoint. Read a high IC50 as weaker potency.
